Here are results for six molecules from ChEMBL document CHEMBL3580602, “Iminolactones from Schizophyllum commune” (J Nat Prod, 2015).

The source made the active and inactive calls. No cut-off for these calls is given here. Some results are limits rather than exact numbers.

The test system of series [1] is MCF7. Nature of the series: Cytotoxicity against human MCF7 cells up to 200 uM after 48 hrs by sulforhodamine B assay. Format: functional, cell-based. In outline: (§1)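 Cancer lines sourced from the National Cancer Institute and run in a high-flux anticancer screen. Cells were exposed to the test compound over a range of concentrations at 37 °C for 48 h. IC50 is reported as the mean of four experiments, with thapsigargin, methotrexate and paclitaxel as positive controls.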

Series [2] is described as follows: Cytotoxicity against human MCF10A cells up to 200 uM. The class given is cell-based. Conditions: mcf-10a.
Series [3] deals with EL4. Nature of the series: Cytotoxicity against mouse EL4 cells up to 200 uM after 48 hrs by sulforhodamine B assay. The class given is functional, cell-based. In short, it runs like this: as §1
Series [4] deals with PC-3. Nature of the series: Cytotoxicity against human PC3 cells up to 200 uM after 48 hrs by sulforhodamine B assay. Format: functional, cell-based. In short, it runs like this: as §1
Series [5] is described as follows: Cytotoxicity against mouse McCoy cells up to 200 uM. The class given is cell-based.
Series [6] deals with EL4. Description: Cytotoxicity against mouse EL4 cells assessed as growth inhibition after 48 hrs by sulforhodamine B assay. Format: functional, cell-based. As to conditions: EL4, 48 h. In outline: as §1
Series [7] is described as follows: Cytotoxicity against human MCF10A cells assessed as growth inhibition. The class given is cell-based. Conditions: MCF-10A.
Series [8] concerns MCF7. Nature of the series: Cytotoxicity against human MCF7 cells assessed as growth inhibition after 48 hrs by sulforhodamine B assay. The class given is functional, cell-based. Conditions: MCF7, 48 h. In short, it runs like this: as §1
For series [9], the system named is PC-3. Nature of the series: Cytotoxicity against human PC3 cells assessed as growth inhibition after 48 hrs by sulforhodamine B assay. The class given is functional, cell-based. Conditions: PC-3, 48 h. In short, it runs like this:
as §1

The nature of series [10]: Cytotoxicity against mouse McCoy cells assessed as growth inhibition. The class given is cell-based.
A short description of series [11]: Cytotoxicity against mouse McCoy cells assessed as growth inhibition at 1230 uM relative to control. The class given is cell-based. Conditions: read-out: GI.
Series [12] is described as follows: Cytotoxicity against human MCF10A cells assessed as growth inhibition at 1230 uM relative to control. Format: cell-based, MCF-10A. As to conditions: read-out: GI.

On to `CC1(C)C[C@@H]2OC(=O)[C@@H](Cc3ccccc3)N=C2[C@@]23C(=O)OC4OCC(=CC[C@@H]12)[C@H]43` (stereo partly specified), for which the result in the series with MCF7 [1], in the series on EL4 [3] and in the series with PC-3 [4] was inactive. For the same molecule, the Activity result in series [2] and in series [5] was “Non-toxic” each time.

Consider `C/C=C(/C)C(=O)O[C@H]1C(C)=C2[C@H]([C@@H]1OC(=O)CCCCCCC)[C@@](C)(OC(C)=O)C[C@H](OC(=O)CCC)[C@@]1(O)[C@H]2OC(=O)[C@@]1(C)O` [THAPSIGARGIN], for which the IC50 in the series on EL4 [6] stood at 1.4 µM; in series [7], 2.4 µM; with MCF7 [8], 2.7 µM; with PC-3 [9], 2.4 µM; in [10] it was 2 µM.

For the molecule `CC1(C)C[C@@H]2OC(=O)[C@H](Cc3c[nH]c4ccccc34)N=C2[C@@]23C(=O)OC4OCC(=CC[C@@H]12)[C@H]43` (stereo partly specified), the IC50 with EL4 [6] was 4 µM; in [7] it was over 1230 µM; in the series with MCF7 [8] it was 6.7 µM; with PC-3 [9], 13.4 µM; in [10], over 1230 µM. The inhibition at 1230 µM in series [11] was found to be 41%; in series [12], 20%.

As to `CC(=O)O[C@H]1C(=O)[C@@]2(C)[C@H]([C@H](OC(=O)c3ccccc3)[C@]3(O)C[C@H](OC(=O)[C@H](O)[C@@H](NC(=O)c4ccccc4)c4ccccc4)C(C)=C1C3(C)C)[C@]1(OC(C)=O)CO[C@@H]1C[C@@H]2O` [PACLITAXEL], the IC50 in the series on EL4 [6] amounted to 1.7 µM.

With `CC1(C)C[C@@H]2OC(=O)[C@H](Cc3ccccc3)N=C2[C@@]23C(=O)OC4OCC(=CC[C@@H]12)[C@H]43` (stereo partly specified), the IC50 was 3.7 µM with EL4 [6]; over 1230 µM in series [7]; 4.9 µM in the series on MCF7 [8]; 14.7 µM in the series with PC-3 [9]; over 1230 µM in series [10]. The inhibition at 1230 µM in series [11] was 30%; in [12], 22%.

Take `CN(Cc1cnc2nc(N)nc(N)c2n1)c1ccc(C(=O)N[C@@H](CCC(=O)O)C(=O)O)cc1` [METHOTREXATE]: the IC50 in the series with EL4 [6] was 5.1 µM.
